The viability is a read-out of living cells in per cent, often relative to untreated cells. The term inhibition denotes the change of the read-out against control, counted positive when it falls.

This note sets out measurements from PubChem BioAssay.

A short description of assay [1]: Her2 expression decrease, cell viability multiplex – SKBR3 breast tumor cells, AlphaScreen, ATP viability, primary screen (AID 461;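 active means Her2 level under about 52% in both replicate screens, with viability over 70% of control, limit read from the data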;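 on Her2 level: lower value means less Her2 protein in the cells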;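 on viability: percent of carrier control wells set as 100% viability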). The conditions noted are these: SKBR3 Her2 protein level, 18-24 h, measured here: SKBR3 viability, ATP luminescence, at 10 µM. For orientation: Alpha assays give light when donor and acceptor beads are brought close together.
Assay [2] concerns the target Receptor tyrosine-protein kinase erbB-2 (Homo sapiens) (UniProt P04626). The assay is described as above. The settings on record: 18-24 h, at 10 µM, stronger effect = lower value.
Assay [3] in a line: reduced viability of SK-BR-3 breast cancer cells – cell-based, 24 h, human, pilot screen (AID 572;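 active means viability at or below 10% of carrier control in both of two separate runs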;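 further: compound exposure lasted between 18 and 24 h rather than exactly 24 h; 100% = carrier-treated control wells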). The settings on record: SK-BR-3 viability, CellTiter-Glo luminescence, at 10 µM, stronger effect = lower value.
Assay [4] is described as follows: HUVEC growth inhibition – cell-based, human, primary screen (AID 575;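 active means viability at or below 30% in both replicate assays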;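 further: 100% = median of untreated cell wells with 0.1% DMSO on each plate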). The conditions noted are these: HUVEC proliferation, CellTiter-Glo luminescence, 72 h; at 10 µM; stronger effect = lower value. Summed up:
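Test system: HUVEC primary cells. Quantity: 1250 endothelial cells in each well. Dosing: single-point 10 µM, DMSO 0.1% final. Incubation: 72 h treatment at 37 °C. Measured by: CTG luminescence. Control set: DMSO cell controls and MePR drug controls. Plate: collagen-coated 384-well format.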
Background: Cellular ATP, detected with luciferase, serves as a proxy for viable cell number.

Assay [5] can be described thus: H69AR cell proliferation blockers – human, duplicate replicates, primary screen (AID 580;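 active means viability at or under a set limit in both replicates, limit being median viability minus 3 SD, cut at about 48% in these data, passing the limit was not always enough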;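 further: 100% = mean luminescence of untreated wells and 0% = no signal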). The settings on record: H69AR lung tumor cells viability, ATP luminescence, 72 h; at 10 µM; stronger effect = lower value.
The nature of assay [6]: MRP1 drug-resistance reversers in H69AR cells – cell-based, doxorubicin co-treatment, pilot screen (AID 601). The settings on record: CellTiter-Glo, 72 h, at 10 µM; for differential viability (reversal): stronger effect = higher value.
The nature of assay [7]: yeast transport mutant growth inhibition pilot in 384-well plates, post-Golgi transport modulator project (AID 636; in the data active means inhibition above about 31%). The settings on record: absorbance 615 nm, about 18 h, stronger effect = higher value.
Assay [8] in a line: growth suppression of yeast trafficking mutant, preliminary HTS, modulators of trafficking downstream of Golgi apparatus project, 1536-format plate, OD 615 nm (AID 637; in the data active means inhibition above about 30%). The conditions noted are these: yeast transport mutant growth, absorbance 615 nm, 18 h; stronger effect = higher value.
The mark [9] stands for this setting: H69AR cells + 2 uM doxorubicin, measured here: viability with 2 uM doxorubicin, stronger effect = lower value.
The mark [10] stands for this setting: H69AR cells, compound alone cytotoxicity.

The source made the active and inactive calls.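 How the source made its calls, unless noted: active means viability loss from added drug above about 55%, and viability with drug at most 40%, in both replicates (limit read from the data, passing the limit was not always enough); inconclusive means both conditions met in only one replicate; inactive means neither replicate meets both conditions.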

Sequence of Receptor tyrosine-protein kinase erbB-2 (Homo sapiens) (P04626 whole entry, looked up): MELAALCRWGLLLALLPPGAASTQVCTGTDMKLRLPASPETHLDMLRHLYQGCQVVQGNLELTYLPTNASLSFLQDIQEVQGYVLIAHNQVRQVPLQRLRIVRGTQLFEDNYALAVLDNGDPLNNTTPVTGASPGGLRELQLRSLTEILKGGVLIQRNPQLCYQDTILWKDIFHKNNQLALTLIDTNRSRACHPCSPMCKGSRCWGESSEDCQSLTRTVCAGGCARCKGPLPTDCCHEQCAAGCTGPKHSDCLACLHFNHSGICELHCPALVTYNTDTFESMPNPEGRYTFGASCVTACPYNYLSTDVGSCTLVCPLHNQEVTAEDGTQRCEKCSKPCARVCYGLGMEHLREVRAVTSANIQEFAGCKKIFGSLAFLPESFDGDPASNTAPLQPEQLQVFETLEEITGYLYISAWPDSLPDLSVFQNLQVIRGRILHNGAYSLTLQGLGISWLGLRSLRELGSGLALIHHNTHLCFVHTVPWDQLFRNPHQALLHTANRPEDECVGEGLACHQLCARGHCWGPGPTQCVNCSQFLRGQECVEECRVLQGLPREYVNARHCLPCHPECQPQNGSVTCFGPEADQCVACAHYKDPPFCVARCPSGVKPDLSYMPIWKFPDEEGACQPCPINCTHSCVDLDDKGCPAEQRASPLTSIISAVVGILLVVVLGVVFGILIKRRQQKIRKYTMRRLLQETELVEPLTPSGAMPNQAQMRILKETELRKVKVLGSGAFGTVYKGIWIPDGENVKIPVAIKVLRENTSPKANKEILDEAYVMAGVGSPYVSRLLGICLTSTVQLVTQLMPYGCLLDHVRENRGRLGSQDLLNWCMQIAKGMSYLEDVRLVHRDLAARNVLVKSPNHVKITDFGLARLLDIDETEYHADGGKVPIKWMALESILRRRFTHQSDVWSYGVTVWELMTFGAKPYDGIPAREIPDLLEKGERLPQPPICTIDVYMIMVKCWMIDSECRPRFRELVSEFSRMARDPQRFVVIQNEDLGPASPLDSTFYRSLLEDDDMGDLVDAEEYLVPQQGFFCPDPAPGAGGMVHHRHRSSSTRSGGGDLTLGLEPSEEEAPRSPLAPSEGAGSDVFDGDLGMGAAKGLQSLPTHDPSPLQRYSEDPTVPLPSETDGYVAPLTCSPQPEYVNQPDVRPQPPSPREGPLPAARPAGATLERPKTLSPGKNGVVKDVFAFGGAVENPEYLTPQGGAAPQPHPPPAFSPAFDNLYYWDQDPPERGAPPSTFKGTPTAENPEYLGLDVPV

With `CCOc1ccc(NC(=O)c2ccc3c(c2)N(Cc2ccc(F)cc2)C(=O)CS3=O)cc1` (stereo not given), the viability in assay [1] was 90%; in assay [3] it was 90% (inactive); in assay [4], 70.4% (inactive); in assay [5], 90% (inactive); in assay [6] (setting [9]), 78.6%; in assay [6] (setting [10]), 90%. Further, the Her2 level in assay [2] is 81.5% (inactive). The differential viability (reversal) in assay [6] (H69AR cells + 2 uM doxorubicin) was 11.4% (inactive). The values for the inhibition in assay [7] and in assay [8] were -1.07% (inactive) and -0.17% (inactive), respectively.

Take `Cc1noc(C)c1C(=O)Nc1ccc(Cl)cc1C(F)(F)F`: the viability in assay [1] was 91%; in assay [3], 91% (inactive); in assay [4], 84.7% (inactive); in assay [5], 93.1% (inactive); in assay [6] (setting [9]), 94%; in assay [6] (setting [10]), 93.1%. Besides, the Her2 level in assay [2] was 86.5% (inactive). In addition, the differential viability (reversal) in assay [6] (H69AR cells + 2 uM doxorubicin) is -0.845% (inactive). Moreover, the inhibition in assay [7] was -6.13% (inactive); in assay [8] it was 3.11% (inactive).

On to `Cc1ccc2ncnc(NCCCN3CCOCC3)c2c1`, for which the viability in assay [1] is 98.5%; in assay [3], 98.5% (inactive); in assay [4], 91.4% (inactive); in assay [5] it was 101% (inactive); in assay [6] (setting [9]) it was 102%; in assay [6] (setting [10]), 101%. Besides, the Her2 level in assay [2] is 120% (inactive). In addition, in assay [6] (H69AR cells + 2 uM doxorubicin), the differential viability (reversal) was -0.115% (inactive). Also, the inhibition in assay [7] is -0.79% (inactive); in assay [8] it was 5.41% (inactive).

In the case of `CCCNS(=O)(=O)c1ccc(OCC(=O)NCc2ccc3c(c2)OCO3)cc1`, the viability in assay [1] was 105%; in assay [3], 105% (inactive); in assay [4] it was 88.2% (inactive); in assay [5] it was 94.1% (inactive); in assay [6] (setting [9]) it was 89.1%; in assay [6] (setting [10]), 94.1%. The Her2 level in assay [2] is 89.5% (inactive). Besides, the differential viability (reversal) in assay [6] (H69AR cells + 2 uM doxorubicin) is 4.96% (inactive). For the same molecule, the inhibition in assay [7] is -6.05% (inactive); in assay [8], 11% (inactive).

For the molecule `COc1ccc(N2C(N)=C(C#N)C(c3cccnc3)C3=C2CC(C)(C)CC3=O)cc1` (stereo not given), the viability was 106% in assay [1]; 106% (inactive) in assay [3]; 79.5% (inactive) in assay [4]; 20.6% (active) in assay [5]; 23.6% in assay [6] (setting [9]); 20.6% in assay [6] (setting [10]). Besides, the Her2 level in assay [2] is 90% (inactive). Moreover, the differential viability (reversal) in assay [6] (H69AR cells + 2 uM doxorubicin) is -3% (inactive). Besides, the values for the inhibition in assay [7] and in assay [8] were -8.9% (inactive) and 0.32% (inactive), respectively.

As to `CCOC(=O)C1=C(C)N=C2SCCC(=O)N2C1c1cc(Br)ccc1OC` (stereo not given), the viability in assay [1] is 94.5%; in assay [3], 94.5% (inactive); in assay [4], 107% (inactive); in assay [5] it was 92% (inactive); in assay [6] (setting [9]), 90.3%; in assay [6] (setting [10]), 92%. The Her2 level in assay [2] is 91% (inactive). Also, the differential viability (reversal) in assay [6] (H69AR cells + 2 uM doxorubicin) was 1.69% (inactive). Besides, the results for the inhibition in assay [7] and in assay [8] were -7.67% (inactive) and 0% (inactive), respectively.

On to `Cc1nc2ccc(NC(=O)N3CCSCC3)cc2s1`, for which the viability in assay [1] was 89.5%; in assay [3], 89.5% (inactive); in assay [4] it was 108% (inactive); in assay [5], 94.3% (inactive); in assay [6] (setting [9]) it was 100%; in assay [6] (setting [10]), 94.3%. Moreover, the Her2 level in assay [2] is 107% (inactive). The differential viability (reversal) in assay [6] (H69AR cells + 2 uM doxorubicin) was -5.83% (inactive). For the same molecule, the inhibition was 1.84% (inactive) in assay [7] and 8.89% (inactive) in assay [8].

Take `CCOC(=O)Cc1c(C)c2c(O)cc(O)cc2oc1=O`: the viability was 84.5% in assay [1]; 84.5% (inactive) in assay [3]; 97.3% (inactive) in assay [4]; 99% (inactive) in assay [5]; 86.8% in assay [6] (setting [9]); 99% in assay [6] (setting [10]). Besides, the Her2 level in assay [2] was 77.5% (inactive). Also, the differential viability (reversal) in assay [6] (H69AR cells + 2 uM doxorubicin) is 12.2% (inactive). The results for the inhibition in assay [7] and in assay [8] were -6.27% (inactive) and 1.9% (inactive), respectively.

In the case of `CN(C)/C=C1\N=C(c2ccc3c(c2)OCO3)OC1=O`, the viability in assay [1] was 91%; in assay [3], 91% (inactive); in assay [4] it was 94.4% (inactive); in assay [5], 98.1% (inactive); in assay [6] (setting [9]), 76.9%; in assay [6] (setting [10]), 98.1%. Further, in assay [2], the Her2 level is 94.5% (inactive). For the same molecule, the differential viability (reversal) in assay [6] (H69AR cells + 2 uM doxorubicin) is 21.1% (inactive). Further, the inhibition in assay [7] was -1.56% (inactive); in assay [8] it was -4.5% (inactive).
